Assay results published in ChEMBL document CHEMBL2407062, “Synthesis and anticancer activities of 5,6,7-trimethoxy-N-phenyl(ethyl)-4-aminoquinazoline derivatives” (Eur J Med Chem, 2013).
The source made the active and inactive calls. The rule behind the calls is not given here.

Legend:
Bcap37 [1] = experiment: Growth inhibition of human Bcap37 cells at 10 uM after 72 hrs by MTT assay relative to control; assay type: functional; details: for inhibition of growth at 10 µM: Homo sapiens, Bcap37, 72 h, read-out: GI
In short: (§1)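 Cells in RPMI 1640 with 10% heat-inactivated FBS, 37 °C, 5% CO2. Seeded at 2 × 10³ cells per well. Compounds dissolved in DMSO, diluted in medium, tested at 1–100 μM for 72 h; 0.1% DMSO control. MTT read-out, absorbance at 595 nm. Mean ± SD of triplicate experiments. IC50 taken from the dose–response curve.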

Bcap37 [2] = experiment: Growth inhibition of human Bcap37 cells at 1 uM after 72 hrs by MTT assay relative to control; assay type: functional; details: for inhibition of growth at 1 µM: Homo sapiens, Bcap37, 72 h, read-out: GI; in short: as §1
BGC-823 [3] = experiment: Growth inhibition of human BGC823 cells at 10 uM after 72 hrs by MTT assay relative to control; assay type: functional; details: BGC-823, 72 h, read-out: GI; in short: as §1
BGC-823 [4] = experiment: Growth inhibition of human BGC823 cells at 1 uM after 72 hrs by MTT assay relative to control; assay type: functional; details: BGC-823, 72 h, read-out: GI; in short: as §1
PC-3 [5] = experiment: Growth inhibition of human PC3 cells at 1 uM after 72 hrs by MTT assay relative to control; assay type: functional; details: for inhibition of growth at 1 µM: Homo sapiens, PC-3, 72 h, read-out: GI; in short: as §1
PC-3 [6] = experiment: Growth inhibition of human PC3 cells at 10 uM after 72 hrs by MTT assay relative to control; assay type: functional; details: for inhibition of growth at 10 µM: Homo sapiens, PC-3, 72 h, read-out: GI; in short: as §1
[7] = target: T1, Mitogen-activated protein kinase; ERK1/ERK2 (Homo sapiens) (UniProt P27361+P28482); experiment: Inhibition of EGF-induced ERK1/2 phosphorylation in human PC3 cells at 10 uM incubated for 60 mins prior to EGF-treatment measured after 10 mins by Western blotting analysis; assay type: cell-based; details: PC-3
In short: (§2)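 PC3 cells grown 36–48 h in RPMI 1640 with 10% FBS at 37 °C, then serum-starved 24 h. Treated with compound for 60 min, then EGF 10 ng/mL for 10 min; quenched on ice. Cells washed with cold PBS and lysed in NP-40/SDS buffer with Na3VO4 and NaF. Run on 10% SDS-PAGE, PVDF blot probed for pERK1/2 with actin as loading control, ECL detection.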

[8] = target: T1, Mitogen-activated protein kinase; ERK1/ERK2 (Homo sapiens); experiment: Inhibition of EGF-induced ERK1/2 phosphorylation in human PC3 cells at 1.28 uM incubated for 60 mins prior to EGF-treatment measured after 10 mins by Western blotting analysis; assay type: cell-based; details: PC-3; in short: as §2
[9] = target: T1, Mitogen-activated protein kinase; ERK1/ERK2 (Homo sapiens); experiment: Inhibition of EGF-induced ERK1/2 phosphorylation in human PC3 cells at 5.12 uM incubated for 60 mins prior to EGF-treatment measured after 10 mins by Western blotting analysis; assay type: cell-based; details: PC-3; in short: as §2
Bcap37 [10] = experiment: Growth inhibition of human Bcap37 cells after 72 hrs by MTT assay; assay type: functional, cell-based; details: Bcap37, 72 h; in short: as §1
BGC-823 [11] = experiment: Growth inhibition of human BGC823 cells after 72 hrs by MTT assay; assay type: functional, cell-based; details: BGC-823, 72 h; in short: as §1
PC-3 [12] = experiment: Growth inhibition of human PC3 cells after 72 hrs by MTT assay; assay type: functional, cell-based; details: PC-3, 72 h; in short: as §1

T1 sequence (P27361 whole entry, looked up): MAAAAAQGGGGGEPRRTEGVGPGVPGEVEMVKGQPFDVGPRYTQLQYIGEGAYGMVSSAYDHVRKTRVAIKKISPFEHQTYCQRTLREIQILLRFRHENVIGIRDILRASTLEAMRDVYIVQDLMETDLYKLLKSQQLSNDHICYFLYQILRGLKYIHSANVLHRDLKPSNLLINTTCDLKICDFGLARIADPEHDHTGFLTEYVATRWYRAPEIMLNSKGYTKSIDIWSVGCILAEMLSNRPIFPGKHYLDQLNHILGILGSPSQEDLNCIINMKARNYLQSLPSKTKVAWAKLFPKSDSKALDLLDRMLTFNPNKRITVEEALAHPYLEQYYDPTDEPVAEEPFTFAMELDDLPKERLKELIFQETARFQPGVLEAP
T1 sequence (P28482 whole entry, looked up): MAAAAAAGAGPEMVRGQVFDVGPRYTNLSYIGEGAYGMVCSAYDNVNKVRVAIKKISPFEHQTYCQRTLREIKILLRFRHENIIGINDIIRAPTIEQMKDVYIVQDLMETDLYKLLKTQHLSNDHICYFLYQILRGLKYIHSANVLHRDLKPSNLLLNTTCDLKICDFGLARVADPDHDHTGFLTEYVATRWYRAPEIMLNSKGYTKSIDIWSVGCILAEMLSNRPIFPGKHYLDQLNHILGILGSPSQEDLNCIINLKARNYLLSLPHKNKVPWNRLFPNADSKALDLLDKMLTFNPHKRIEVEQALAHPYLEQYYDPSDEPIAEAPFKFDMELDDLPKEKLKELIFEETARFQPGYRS

Row | inhibition [7] | Structure (SMILES) | inhibition of growth at 10 µM (Bcap37 [1]) | inhibition of growth at 1 µM (Bcap37 [2]) | inhibition of growth at 10 µM (BGC-823 [3]) | inhibition of growth at 1 µM (BGC-823 [4]) | inhibition of growth at 1 µM (PC-3 [5]) | inhibition of growth at 10 µM (PC-3 [6]) | other results
1 |  | COc1cc2ncnc(Nc3cc(F)ccc3Br)c2c(OC)c1OC | 18.9% | 10.5% | 60.7% | 12.4% | 12.8% | 34.7% | 
2 |  | COc1cc2ncnc(Nc3ccc(Cl)cc3)c2c(OC)c1OC | 26.4% | 22.2% | 43% | 15.5% | 6.3% | 31.3% | 
3 | Active | COc1cc2ncnc(Nc3cc(C(F)(F)F)ccc3F)c2c(OC)c1OC | 27.6% | 14.4% |  |  | 7.6% | 29.2% | 
4 |  | COc1cc2ncnc(Nc3ccc(Br)cc3Cl)c2c(OC)c1OC | 18.6% | 8.7% |  |  | -8.4% | 49.7% | 
5 |  | COc1cc2ncnc(Nc3cccc(Cl)c3)c2c(OC)c1OC.Cl | 17.5% | 11% | 23.9% | 5.9% |  |  | growth inhibition (GI) (PC-3 [5]): 16.9%; growth inhibition (GI) (PC-3 [6]): 28.8%
6 |  | COc1cc2ncnc(Nc3c(F)cc(F)cc3Br)c2c(OC)c1OC | 2.2% | 4.3% | 68.4% | 38.5% | 8.1% | 43% | 
7 |  | COc1cc2ncnc(Nc3cc(C(F)(F)F)ccc3Br)c2c(OC)c1OC |  |  | 23.2% | 2.1% | -3.9% | 25.3% | 
8 |  | COc1cc2ncnc(Nc3cccc(Cl)c3)c2c(OC)c1OC [listing 1 of 2 here] |  |  |  |  |  |  | growth inhibition (GI) (Bcap37 [1]): 28.8%; growth inhibition (GI) (Bcap37 [2]): 14.1%; growth inhibition (GI) (PC-3 [5]): -4.5%; growth inhibition (GI) (PC-3 [6]): 11.9%
9 |  | COc1cc2ncnc(Nc3c(C)cc(C)cc3Br)c2c(OC)c1OC |  |  | 11.4% | 0.6% | 9.7% | 19.8% | 
10 |  | COc1cc2ncnc(NCCc3cccc(F)c3)c2c(OC)c1OC | 45.8% | 2.1% | 58.9% | 40.8% | 35.6% | 61.7% | 
11 | Active | COc1cc2ncnc(Nc3ccc(C(F)(F)F)cc3)c2c(OC)c1OC | 32.3% | 8.6% | 17.4% | 2.4% | 7.4% | 29% | inhibition [8]: Active
12 | Active | COc1cc2ncnc(Nc3cccc(C(F)(F)F)c3)c2c(OC)c1OC | 23.5% | 21% | 24.3% | 1% | 14.9% | 46.6% | inhibition [8]: Active
13 |  | COc1cc2ncnc(Nc3cccc(F)c3)c2c(OC)c1OC.Cl | 13.5% | 7% |  |  | 14.9% |  | growth inhibition (GI) (PC-3 [6]): 38.9%
14 | Active | COc1cc2ncnc(Nc3ccc(Br)cc3)c2c(OC)c1OC | 26.1% | 10.4% | 32.6% | 13.8% | 1% | 22.2% | 
15 |  | COc1cc2ncnc(Nc3cccc(C(F)(F)F)c3F)c2c(OC)c1OC | 69.3% | 11.3% | 41.9% | 3.9% | 9.2% | 42.7% | 
16 | Active | COc1cc2ncnc(Nc3ccc(O)cc3)c2c(OC)c1OC | 3.3% | -7.5% |  |  | 9.3% | 24.6% | 
17 | Active | COc1cc2ncnc(Nc3ccc(C)cc3)c2c(OC)c1OC | 11.1% | 7.3% | 19.3% | 1.2% | 23.8% | 45.6% | inhibition [9]: Active
18 | Active | COc1cc2ncnc(Nc3cccc(Cl)c3)c2c(OC)c1OC [listing 2 of 2 here] |  |  |  |  |  |  | 
19 |  | COc1cc2ncnc(Nc3cc(I)ccc3C(=O)O)c2c(OC)c1OC | 20.7% | 19.4% | 51.9% | 42.2% | 14.1% | 22.6% | 
20 |  | COc1cc(Nc2ncnc3cc(OC)c(OC)c(OC)c23)c(C(=O)O)cc1OC | 53.7% | 40.9% | 34.3% | 13.2% | 12.5% | 40.4% | 
21 |  | COc1cc2ncnc(Nc3ccc([N+](=O)[O-])cc3)c2c(OC)c1OC | -16.3% | -12% |  |  | 7.9% | 24.9% | 
22 | Active | COc1cc2ncnc(Nc3cccc(F)c3)c2c(OC)c1OC [listing 1 of 2 here] |  |  |  |  |  |  | inhibition [9]: Active
23 |  | COc1cc2ncnc(Nc3cccc(F)c3)c2c(OC)c1OC [listing 2 of 2 here] |  |  |  |  |  | 21.5% | growth inhibition (GI) (PC-3 [5]): 14.7%
24 |  | COc1cc2ncnc(Nc3cccc([N+](=O)[O-])c3)c2c(OC)c1OC | 50% | 31.6% | 16.3% | 9% | 14.5% | 26.4% | 
25 | Active | COc1cc2ncnc(Nc3ccccc3F)c2c(OC)c1OC |  |  |  |  | 0.9% | 24% | 
26 |  | COc1cc2ncnc(Nc3ccccc3[N+](=O)[O-])c2c(OC)c1OC | 15.4% | -8.3% |  |  | 11.3% | 25.5% | 
27 | Active | COc1cc2ncnc(Nc3ccc(F)cc3)c2c(OC)c1OC | 10.8% | 7.8% |  |  | 3.1% | 9.1% | inhibition [9]: Active
28 |  | COc1cc2ncnc(Nc3cccc(Br)c3)c2cc1OC | 43.4% | 19.8% | 32.6% | 9.3% | 21.5% | 62.8% | IC50 (Bcap37 [10]): 15.7 µM; IC50 (BGC-823 [11]): 14.4 µM; IC50 (PC-3 [12]): 8.3 µM
